Measured values pooled from the literature.
Lines come from different studies, so protocols differ.
Organism: Leishmania donovani
Read-out: parasite growth

The IC50 of `N=C(N)c1ccc(OCCCCCOc2ccc(C(=N)N)cc2)cc1` is reported as 1 µg/mL (resazurin; promastigote).
The EC50 of `COc1ccccc1-c1n[nH]c2nc(NC3CCN(C(=O)Cc4ccc(OCCOCCN)cc4)CC3)ncc12` is reported as 26.7 µM (THP-1; intracellular, amastigote).
For `Fc1cccc(Nc2nc(-c3ccccn3)nc3ccccc23)c1`, the IC50 was 0.79 µM (imaging; THP-1; intracellular, amastigote).
The IC90 of `COc1cc(NC(C)CCCNC(=S)NCCCC(C)Nc2cc(OC)cc3cccnc23)c2ncccc2c1.Cl.Cl` (stereo not drawn) is reported as 20 to 31 µg/mL (resazurin; promastigote).
With `C[C@@H]1[C@H](O)[C@@H](C)/C=C/C=C/C=C/C=C/C=C/C=C/C=C/[C@H](O[C@@H]2O[C@H](C)[C@@H](O)[C@H](N)[C@@H]2O)C[C@@H]2O[C@](O)(C[C@@H](O)C[C@@H](O)[C@H](O)CC[C@@H](O)C[C@@H](O)CC(=O)O[C@H]1C)C[C@H](O)[C@H]2C(=O)O` the IC90 was 1.8 µg/mL (resazurin; 72 h; promastigote).
The inhibition of `CCCCCCCCCCCCCCCCOP(=O)([O-])OCC[N+](C)(C)C` is reported as 100% (resazurin; 50 µM; 72 h; promastigote).
With `C[C@@H]1[C@H](O)[C@@H](C)/C=C/C=C/C=C/C=C/C=C/C=C/C=C/[C@H](O[C@@H]2O[C@H](C)[C@@H](O)[C@H](N)[C@@H]2O)C[C@@H]2O[C@](O)(C[C@@H](O)C[C@@H](O)[C@H](O)CC[C@@H](O)C[C@@H](O)CC(=O)O[C@H]1C)C[C@H](O)[C@H]2C(=O)O` the IC50 was 0.135 µM (promastigote).
`COc1ccccc1-c1n[nH]c2nc(NC3CCN(C(=O)Cc4ccc(OCCOCCNC(=O)OC(C)(C)C)cc4)CC3)ncc12` has an EC50 of 4.2 µM (amastigote).
With `C[C@@H]1[C@H](O)[C@@H](C)/C=C/C=C/C=C/C=C/C=C/C=C/C=C/[C@H](O[C@@H]2O[C@H](C)[C@@H](O)[C@H](N)[C@@H]2O)C[C@@H]2O[C@](O)(C[C@@H](O)C[C@@H](O)[C@H](O)CC[C@@H](O)C[C@@H](O)CC(=O)O[C@H]1C)C[C@H](O)[C@H]2C(=O)O` the IC90 was 5.4 µM (MTT; 48 h; promastigote).
The inhibition of `CCCCCCCC/C=C\CCCCCCCCCCCCOP(=O)([O-])OCC[N+](C)(C)C` is reported as 106% (resazurin; 25 µM; 72 h; promastigote).
`COc1ccccc1-c1n[nH]c2nc(N[C@H]3CC[C@H](NS(=O)(=O)CCCOCCOCCN)CC3)ncc12` gave an EC50 of 24.7 µM (THP-1; intracellular, amastigote).
The IC50 of `c1ccc(CNc2nc(-c3ccccn3)nc3ccccc23)cc1` is reported as 1.1 µM (imaging; THP-1; intracellular, amastigote).
